Consider 8 molecules from BindingDB's records for doi:10.1016/j.bmcl.2012.02.015 (Glaxosmithkline, 2012).

One may read the pKd as the negative decadic logarithm of the Kd, by convention in mol/L.

pKd: −log10 of the molar value.

The target in this assay is Muscarinic acetylcholine receptor M3 (Homo sapiens, UniProt P20309). The experiment in a line: Antagonist potency at human muscarinic acetylcholine M3 receptor expressed in CHO cells assessed as inhibition of Ach-induced calcium mobilization by FLIPR analysis relative to control. In outline: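 Human M3 receptor in CHO cells, ACh-stimulated calcium mobilization by FLIPR. pA2 derived from the ratio of the ACh EC50 with and without antagonist. Run only where the IC50 was below 10 nM. Values above 11 could not be determined accurately.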
Sequence of Muscarinic acetylcholine receptor M3 (P20309 whole entry): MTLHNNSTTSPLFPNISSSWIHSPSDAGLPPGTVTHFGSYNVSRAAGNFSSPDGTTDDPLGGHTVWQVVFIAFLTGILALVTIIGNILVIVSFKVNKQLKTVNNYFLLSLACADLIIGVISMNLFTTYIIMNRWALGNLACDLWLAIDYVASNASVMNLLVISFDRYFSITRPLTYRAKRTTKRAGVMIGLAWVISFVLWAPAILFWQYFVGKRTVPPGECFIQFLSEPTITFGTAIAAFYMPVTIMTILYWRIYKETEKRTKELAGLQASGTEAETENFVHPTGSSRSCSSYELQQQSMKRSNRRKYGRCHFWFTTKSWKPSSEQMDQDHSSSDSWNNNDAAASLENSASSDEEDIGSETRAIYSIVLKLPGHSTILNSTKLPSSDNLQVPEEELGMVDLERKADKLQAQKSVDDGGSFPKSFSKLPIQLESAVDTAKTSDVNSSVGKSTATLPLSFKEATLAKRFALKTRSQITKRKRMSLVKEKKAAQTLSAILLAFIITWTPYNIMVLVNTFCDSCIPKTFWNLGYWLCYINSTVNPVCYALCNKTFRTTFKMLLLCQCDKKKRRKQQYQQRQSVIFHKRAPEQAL
On the technique in general: Calcium flux is commonly read through the fluorescence of an indicator in the cells.
`CCC[N+]1(C)C2CCC1CC(CC(C#N)(c1ccccc1)c1ccccc1)C2` (stereo not drawn): the pKd was 10.30. Next, `COCCOCC[N+]1(C)C2CCC1CC(CC(C#N)(c1ccccc1)c1ccccc1)C2` (stereo not drawn): 9.20; `C[N+]1(CC2CC2)C2CCC1CC(CC(C#N)(c1ccccc1)c1ccccc1)C2` (stereo not drawn): 10.30; `CC[N+]1(C)C2CCC1CC(CC(C#N)(c1ccccc1)c1ccccc1)C2` (stereo not drawn): 10.30. Consider `C[N+]1(CCO)C2CCC1CC(CC(C#N)(c1ccccc1)c1ccccc1)C2` (stereo not drawn), for which the pKd is 9.80. Next, `C=CC[N+]1(C)C2CCC1CC(CC(C#N)(c1ccccc1)c1ccccc1)C2` (stereo not drawn): 8.90. Take `COCC[N+]1(C)C2CCC1CC(CC(C#N)(c1ccccc1)c1ccccc1)C2` (stereo not drawn): the pKd is 9.30.

`C[N+]1(CCCC#N)C2CCC1CC(CC(C#N)(c1ccccc1)c1ccccc1)C2` (stereo not drawn): the pKd is 9.80.
